NadD inh = blocks S. aureus nicotinate mononucleotide adenylyltransferase; AID 602399; inhibition, % at 20 µM; actives 0.78% (n = 360,000); purified NadD enzyme, colorimetric absorbance read-out; in the data active = inhibition above about 26%
ABHD5-PLIN5 inh = ABHD5-PLIN5 protein interaction inhibition | Q00G26+Q8WTS1 | Split G. princeps luciferase complementation, luminescence, 4 h | inhibition, % at 4 µM | actives 0.78% (n = 360,000) | AID 602281;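 active = inhibition above the mean inhibition across every tested compound plus 3 SD, cut at about 22% in these data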;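 also: 0% = DMSO only wells and the 100% control is not disclosed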
Rin1 Abl inh = blocks binding of human Rin1 to Abl; TR-FRET Rin1/Abl binding, biochemical; inhibition, % at 7.35 µM; actives 0.4% (n = 360,000); AID 588664; in the data active = inhibition above about 5%, passing the limit was not always enough
Rpn11 block = Rpn11 (human) deubiquitinase inhibition; O00487; human 26S proteasome, Ub4-pepOG fluorescence polarization; 20S core pre-blocked with epoxomicin; inhibition, % at 20 µM; actives 0.59% (n = 360,000);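 active = inhibition at 20 µM, scaled to each plate's controls, above about 33%, limit read from the data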
Xi reactivation = reactivates the inactive X chromosome in mouse fibroblasts; activation, % at 7.58 µM; XiGFP mouse fibroblasts, % GFP-positive cells imaging, 3 d; cells co-treated with 5-aza-dC sensitizer; scaled so ellipticine positive control = 100%; AID 743238; actives 0.055% (n = 360,000);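 active = mean normalized replicate activation at least 10% and every replicate at or above 10%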;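 also: 0% = median of on-plate neutral control wells and 100% = ellipticine 6 µM median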
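Schedule: 3 d treatment, 15 min room-temperature fixation; system: 68-5-11 XiGFP fibroblast line; buffer or medium: DMEM plus 5-aza-dC sensitizer; control set: ellipticine 6 µM positive control; compound: one concentration, pinned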
Rpn11 confirm = confirmation of human proteasome Rpn11 inhibitors; shares compounds with Rpn11 block; inhibition, % at 20 µM; purified human 26S proteasome, Ub4-pepOG fluorescence polarization; proteasome pretreated with epoxomicin; actives 29% (n = 1,900)
MMP-2 counter = MMP-2 (human) inhibition counter-screen; actives 4% (n = 1,900); recombinant MMP-2, FRET peptide cleavage fluorescence; inhibition, % at 20 µM; shares compounds with Rpn11 block;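 also: human MMP-2 activated beforehand with APMA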
Target sequence (P08253 whole entry, looked up): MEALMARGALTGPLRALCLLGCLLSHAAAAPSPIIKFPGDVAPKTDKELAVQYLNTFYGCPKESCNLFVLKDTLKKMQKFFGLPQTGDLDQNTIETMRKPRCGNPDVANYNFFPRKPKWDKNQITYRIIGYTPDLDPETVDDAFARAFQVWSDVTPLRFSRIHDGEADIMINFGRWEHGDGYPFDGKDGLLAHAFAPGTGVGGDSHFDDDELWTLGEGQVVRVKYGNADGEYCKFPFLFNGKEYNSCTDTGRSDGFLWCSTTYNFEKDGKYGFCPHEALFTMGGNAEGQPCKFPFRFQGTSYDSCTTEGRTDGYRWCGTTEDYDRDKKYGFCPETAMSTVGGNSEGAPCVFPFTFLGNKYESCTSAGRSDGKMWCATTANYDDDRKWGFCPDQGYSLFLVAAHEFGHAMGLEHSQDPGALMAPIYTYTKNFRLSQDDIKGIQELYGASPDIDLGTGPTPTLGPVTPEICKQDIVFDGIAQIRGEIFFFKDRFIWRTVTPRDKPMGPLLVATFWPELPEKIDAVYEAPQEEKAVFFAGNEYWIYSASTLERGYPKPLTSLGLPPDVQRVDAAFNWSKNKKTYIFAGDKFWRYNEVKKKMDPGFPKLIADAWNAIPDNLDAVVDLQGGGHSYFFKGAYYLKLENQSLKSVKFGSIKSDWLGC
Thrombin FP = blocks bovine thrombin, flagging nonselective RPN11 hits. shares compounds with Rpn11 block. bovine thrombin cleavage of Ub4-pepOG, fluorescence polarization. inhibition, % at 20 µM. actives 13% (n = 1,900). AID 602333;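 active = mean inhibition at least 40% at 20 µM, or signal 3 deviations below plate average, so some actives read negative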;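 also: plate controls were thrombin with DMSO for no effect and buffer wells lacking thrombin for full effect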
The depositor's hits bear a star; ? = inconclusive; . = not tested or not shown. This is a sample that favours compounds with a hit; in the whole collection about 1.9% have one here. Rule as the data show it, unless noted: active = inhibition above about 40%; inactive = the rest.

SMILES | NadD inh | ABHD5-PLIN5 inh | Rin1 Abl inh | Rpn11 block | Xi reactivation | Rpn11 confirm | MMP-2 counter | Thrombin FP
CN1CCN(c2ccc(Cl)cc2NC(=O)c2ccc(S(=O)(=O)N(C)C)cc2)CC1 | -7 | 8 | -1 | -2 | . | . | . | .
CC(C)NC(=O)N(C)C[C@H]1OCCCC[C@H](C)Oc2ccc(NS(=O)(=O)c3ccc(Cl)cc3)cc2C(=O)N([C@@H](C)CO)C[C@@H]1C | . | . | . | . | 0 | . | . | .
C[C@@H]1CN([C@@H](C)CO)C(=O)Cc2cc(NC(=O)Nc3ccc(C(F)(F)F)cc3)ccc2O[C@H]1CN(C)C(=O)Nc1ccccc1 | . | . | . | . | 0 | . | . | .
N#Cc1c(-c2cccs2)nc(SCC(=O)c2cccs2)[nH]c1=O | 13 | 5 | -9 | 47* | . | 68* | 4 | 44*
C#CCOCCOCCOCCNc1nc(N2CCOCC2)nc(N2CCN(C(=O)CCCCCCCCCCNC(=O)Cn3cc(CCCCCN)nn3)CC2)n1 | -7 | 3 | 3 | -12 | 0 | . | . | .
CC1=CC(=C2N=C(c3ccccc3)OC2=O)C=C(C)O1 | -3 | 3 | -5 | 51* | . | 152* | -56 | 9
CCc1nc2oc3ccccc3c(=O)c2c(=O)n1-c1ccc(C)cc1 | -2 | -2 | -5 | 68* | 0 | 47* | -18 | 22
O=C(N/N=C/c1cccnc1)c1ccc(NC(=O)c2ccc(Cl)cc2)cc1 | -13 | 2 | 2 | 6 | 0 | . | . | .
O=C(O)c1ccc(COc2ccccc2/C=C2/NC(=O)N(c3cccc(Cl)c3)C2=O)cc1 | 22 | 7 | 1 | 56* | 1 | 56* | 19 | 15
Nc1c(C(=O)NCCN2CCOCC2)c2nc3ccccc3nc2n1CCc1ccccc1 | 4 | 3 | -7 | 32* | . | 5 | 8 | -7
CC(C)c1nc2oc3c(=O)[nH]cnc3c2c2c1COC(C)(C)C2 | -4 | 1 | 3 | -4 | 1 | . | . | .
C=CCOc1cccc(/C=C2\C(=O)N(Cc3ccc(C)cc3)C(C)=C2C(=O)OC)c1 | 9 | 12 | 1 | 22 | 0 | . | . | .
COc1ccc(-c2cc(C(=O)Nc3cc(Cl)ccc3O)no2)cc1 | 3 | -1 | 7 | 51* | 0 | 12 | -7 | -5
COc1cc(/C=C(/C#N)c2nc(-c3cc4ccccc4oc3=O)cs2)cc([N+](=O)[O-])c1O | . | . | . | . | 0 | . | . | .
CCOC(=O)c1ccc(NC(=O)Nc2ccc3c(c2)OCCO3)cc1 | -6 | -3 | 1 | 5 | . | . | . | .
O=C(CCl)N1N=C(c2cccs2)CC1c1ccco1 (stereo not drawn) | -4 | 21 | 0 | 3 | 0 | . | . | .
CCCN(C)C[C@@H]1OCCCC[C@H](C)Oc2ccc(NC(=O)C3CCCCC3)cc2C(=O)N([C@H](C)CO)C[C@@H]1C | . | . | . | . | 0 | . | . | .
O=C(CSc1nc2ccccc2s1)c1cc2ccccc2o1 | -9 | -7 | -3 | 56* | . | 29 | 20 | 15
CCOC(=O)C1=C(C)n2c(s/c(=C/c3cccc([N+](=O)[O-])c3)c2=O)=NC1c1ccc(O)c(OC)c1 (stereo not drawn) | -3 | -4 | 5 | 3 | . | . | . | .
O=c1cc(-c2ccc(O)cc2)oc2c1ccc1ccccc12 | 2 | -11 | 1 | 45* | -1 | 64* | -26 | -13
COCCCn1c(=O)/c(=C/c2ccccc2OC(F)F)s/c1=C(\C#N)C(=O)NCCOC | -8 | -3 | 4 | 84* | 0 | 24 | 47* | -1
Cc1ccc(S(=O)(=O)N2CCCC2C(=O)Nc2nc3ccccc3s2)cc1 (stereo not drawn) | -3 | -7 | 2 | 31* | . | -14 | 0 | -19
CC(CSc1nc2ccccc2s1)Cn1c(N2CCCC2)nc2c1c(=O)[nH]c(=O)n2C (stereo not drawn) | 2 | -2 | 2 | 34* | . | 11 | 37 | 8
COc1ccc2cc(C(=O)Nc3ccc(Cl)cc3)sc(=O)c2c1OC | -3 | -1 | 0 | 188* | 0 | 39 | 33 | -12
N#CCC(=O)Nc1ccc(C(=O)OCC(=O)c2ccc3c(c2)NC(=O)CO3)cc1 | 16 | -3 | -1 | 45* | 0 | 21 | -3 | 25
SMILES | NadD inh | ABHD5-PLIN5 inh | Rin1 Abl inh | Rpn11 block | Xi reactivation | Rpn11 confirm | MMP-2 counter | Thrombin FP
O=C(Nc1nc2ccccc2s1)C1CCCN1S(=O)(=O)c1ccc(Cl)cc1 (stereo not drawn) | 0 | -5 | -3 | -20 | . | . | . | .
COc1cccc(-n2c(SCC(N)=O)nc3ccccc3c2=O)c1 | -7 | 1 | -6 | 66* | 0 | 56* | -4 | 19
COc1ccc(/C=C2\SC(=S)N(CCCC(=O)Nc3ccccc3C(=O)O)C2=O)cc1OC | 8 | 1 | 0 | 48* | 0 | 88* | -30 | 81*
CO[C@H]1CN(C)C(=O)c2ccc(NC(=O)c3ccc(F)cc3)cc2OC[C@H](C)N(C(C)=O)C[C@H]1C | . | . | . | . | 0 | . | . | .
O=C(CN(C1CCCCC1)S(=O)(=O)c1ccccc1)N1CCCC1 | 1 | 2 | -5 | 37* | . | -2 | -4 | -8
CCc1ccccc1NC(=O)CN1C(=O)C2CCCN2c2ncc(Cl)cc21 (stereo not drawn) | 12 | -5 | -1 | 41* | . | 9 | -19 | 5
O=C(O)c1ccc(COc2ccccc2C=C2C(=O)c3ccccc3C2=O)cc1 | 16 | 8 | -6 | 46* | ? | 66* | -18 | 15
C[C@@H]1CN([C@H](C)CO)C(=O)c2cc(NC(=O)Nc3ccc4c(c3)OCO4)ccc2O[C@@H]1CN(C)S(=O)(=O)c1ccccc1 | . | . | . | . | 0 | . | . | .
CCN(CC)CCOC(=O)c1ccc(N/C=C(/C#N)c2nc(-c3ccc4c(c3)OCO4)cs2)cc1 | 24 | 13 | -4 | 86* | 0 | 153* | -152 | 71*
CC1=Nc2ccccc2/C1=C\c1nc(-c2ccccc2)oc1O | 15 | 13 | -3 | 44* | . | 43* | -5 | 22
Cc1ccccc1NCC(=O)N/N=C/c1c(C)c(C(=O)c2ccc(Cl)cc2)n2ccccc12 | 27 | -2 | -1 | 23 | 0 | . | . | .
Cc1ccc2nc(NC(=O)c3ccc(S(=O)(=O)N4CCCc5ccccc54)cc3)sc2c1 | 17 | 2 | 0 | 41* | 0 | -15 | -34 | -14
CCOC(=O)C1CCCN(C(=O)c2cc(Nc3ccc(OC)cc3OC)nc3ccccc23)C1 (stereo not drawn) | 3 | 9 | 4 | -1 | . | . | . | .
Cc1ccc(Cn2c(=O)sc3ccccc3c2=O)cc1 | -6 | -5 | -1 | -2 | . | . | . | .
COc1ccccc1NC(=O)CSc1ccc(-c2ccc(-n3cccn3)cc2)nn1 | 1 | 5 | -2 | 97* | 0 | 117* | -13 | 3
COc1ccccc1C(=O)NNC(=O)c1ccccc1[N+](=O)[O-] | 1 | 0 | 1 | 4 | 0 | . | . | .

Screens: PubChem BioAssay, several laboratories
